From ChEMBL document CHEMBL1135898, “Synthesis and antimycobacterial activity of 6-arylpurines: the requirements for the N-9 substituent in active antimycobacterial purines” (J Med Chem, 2002) come the findings set out here.

For experiment [1], the system named is Mycobacterium avium. Kind of experiment: Minimum Inhibitory Concentration against drug-resistant strain of Mycobacterium tuberculosis avium. The experiment is classed as functional. The method in brief:
(§1)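 MICs by microplate alamar blue assay against M. tuberculosis strains resistant to isoniazid (ATCC 35822), rifampin (ATCC 35838), ethambutol, kanamycin or ciprofloxacin, drug-sensitive strain Erdman, and M. avium (ATCC 25291). MIC = minimum concentration giving 90% growth inhibition.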

The subject of experiment [2] is Mycobacterium tuberculosis. The experiment is described as follows: Minimum Inhibitory Concentration against drug-resistant strain of Mycobacterium tuberculosis Erdman. The experiment is classed as functional. The method in brief:
as §1

In brackets after ≈: the same amount, converted by molar mass.

A word on the MIC: it is the lowest concentration found to suppress growth. A high value points to weaker potency.

Consider `Clc1nc(-c2ccco2)c2ncn(Cc3ccccc3)c2n1`, for which the MIC was 25 µg/mL (≈ 80.5 µM) in experiment [1] and 12.5 µg/mL (≈ 40.2 µM) in experiment [2].
